The values below come from ChEMBL document CHEMBL4406851, “Design, synthesis and biological evaluation of cinnamic acid derivatives with synergetic neuroprotection and angiogenesis effect” (Eur J Med Chem, 2019).

Active and inactive are the calls of the source. The calls are words filed in the database; no cut-off is given here.

One may read the EC50 as the midpoint of the concentration-response curve.

The nature of assay [1]: Neuroprotective activity against H2O2-induced cell damage in human HBMEC2 cells assessed as increase in cell viability preincubated for 24 hrs followed by H2O2 addition and measured after 4 hrs by MTT assay. The conditions noted are these: HBMEC-2. Format: functional, cell-based. An outline of the steps: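 Cells at 3.5×10^4 cells/mL in 96-well plates were grown 24 h (37 °C, 5% CO2). Test agent was added at five concentrations for 24 h, then H2O2 (4.8 mM stock) to model and drug wells. After PBS washes, MTT (5 mg/mL) was added for 4 h, formazan was dissolved in DMSO and OD was read at 550 nm. Proliferation rate = (drug − injury OD)/(control − injury OD). EC50 came from a formula using maximum concentration and summed, maximal and minimal rates.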
A general note: Tetrazolium dyes change colour on reduction, which living cells bring about.

The subject of assay [2] is HBMEC-2. Briefly: Protection against H2O2-induced apoptosis in human HBMEC2 cells assessed as reduction in cell disruption at 1.56 to 6.25 uM preincubated for 24 hrs followed by H2O2 addition measured after 4 hrs by Giemsa staining based inverted phase contrast microscopic analysis. It counts as functional. An outline of the steps:
(§1)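 Cells at 3.5×10^4 cells/mL in 24-well plates were pretreated 24 h with compound at three concentrations, then H2O2 (4.8 mM stock) for 4 h. After PBS washes, cells were fixed in 4% paraformaldehyde/70% cold ethanol for 10 min. Staining was 6% Giemsa or DAPI for 5 min in the dark. Random fields were photographed at 200× by microscope, alongside control and model groups.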

In assay [3] the test system is HBMEC-2. The assay is described as follows: Protection against H2O2-induced apoptosis in human HBMEC2 cells assessed as reduction in cell shrinkage at 1.56 to 6.25 uM preincubated for 24 hrs followed by H2O2 addition and measured after 4 hrs by Giemsa staining based inverted phase contrast microscopic analysis. Format: functional. An outline of the steps: as §1
Assay [4] deals with HBMEC-2. The assay is described as follows: Protection against H2O2-induced apoptosis in human HBMEC2 cells assessed as decrease in nuclear fragmentation preincubated for 24 hrs followed by H2O2 addition measured after 4 hrs by DAPI staining based inverted phase contrast microscopic analysis. It counts as functional, cell-based. An outline of the steps:
as §1

Assay [5] relates to SH-SY5Y. Briefly: Protection against H2O2-induced apoptosis in human SH-SY5Y cells assessed as decrease in number of irregular cells preincubated for 24 hrs followed by H2O2 addition measured after 4 hrs by DAPI staining based inverted phase contrast microscopic analysis. It counts as functional, cell-based. Put shortly:
as §1

Assay [6] relates to SH-SY5Y. Briefly: Protection against H2O2-induced apoptosis in human SH-SY5Y cells assessed as decrease in nuclear fragmentation preincubated for 24 hrs followed by H2O2 addition measured after 4 hrs by DAPI staining based inverted phase contrast microscopic analysis. Format: functional, cell-based. Put shortly: as §1
Assay [7] is described as follows: Inhibition of H2O2-induced apoptosis in human HBMEC2 cells assessed as normal cells at 1.56 uM preincubated for 24 hrs followed by H2O2 addition measured after 4 hrs by Annexin V-FITC/propidium iodide staining based flow cytometry (reference value: 62.1 %). Format: functional, HBMEC-2. More on the design: scale not given: the % may be the effect or the level left. An outline of the steps: (§2)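 Cells were seeded at 3.5×10^4 cells/mL in 6-well plates at 37 °C, 5% CO2. Compound was added at three concentrations for 24 h, then H2O2 (4.8 mM stock solution) to model and drug wells for 4 h. Cells were collected, washed in cold PBS and resuspended in annexin-binding buffer. Staining was annexin V-FITC 10 min, then PI 5 min, in the dark, followed by flow cytometry with quadrant gating.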

Assay [8] in a line: Inhibition of H2O2-induced apoptosis in human HBMEC2 cells assessed as early apoptotic cells at 1.56 uM preincubated for 24 hrs followed by H2O2 addition measured after 4 hrs by Annexin V-FITC/propidium iodide staining based flow cytometry (reference value: 8.1 %). It counts as functional, HBMEC-2. More on the design: scale not given: the % may be the effect or the level left. An outline of the steps:
as §2
(In general: A flow cytometer gives signals particle by particle.)

A short description of assay [9]: Inhibition of H2O2-induced apoptosis in human HBMEC2 cells assessed as late apoptotic cells at 3.13 uM preincubated for 24 hrs followed by H2O2 addition measured after 4 hrs by Annexin V-FITC/propidium iodide staining based flow cytometry (reference value: 29.4 %). Format: functional, HBMEC-2. Also on record: scale not given: the % may be the effect or the level left. An outline of the steps: as §2

A short description of assay [10]: Inhibition of H2O2-induced apoptosis in human HBMEC2 cells assessed as early apoptotic cells at 3.13 uM preincubated for 24 hrs followed by H2O2 addition measured after 4 hrs by Annexin V-FITC/propidium iodide staining based flow cytometry (reference value: 8.1 %). Format: functional, HBMEC-2. More on the design: scale not given: the % may be the effect or the level left. An outline of the steps: as §2

Assay [11] in a line: Inhibition of H2O2-induced apoptosis in human HBMEC2 cells assessed as normal cells at 6.25 uM preincubated for 24 hrs followed by H2O2 addition measured after 4 hrs by Annexin V-FITC/propidium iodide staining based flow cytometry (reference value: 62.1 %). Format: functional, HBMEC-2. Also on record: scale not given: the % may be the effect or the level left. Put shortly: as §2

For assay [12], the system named is SH-SY5Y. Briefly: Inhibition of H2O2-induced apoptosis in human SH-SY5Y cells assessed as late apoptotic cells at 1.56 uM preincubated for 24 hrs followed by H2O2 addition measured after 4 hrs by Annexin V-FITC/propidium iodide staining based flow cytometry (reference value: 26.5 %). It counts as functional. Also on record: scale not given: the % may be the effect or the level left. Put shortly: as §2

Assay [13] has as its system SH-SY5Y. Briefly: Inhibition of H2O2-induced apoptosis in human SH-SY5Y cells assessed as early apoptotic cells at 3.13 uM preincubated for 24 hrs followed by H2O2 addition measured after 4 hrs by Annexin V-FITC/propidium iodide staining based flow cytometry (reference value: 5.4 %). Also on record: scale not given: the % may be the effect or the level left. It counts as functional. An outline of the steps: as §2

The subject of assay [14] is SH-SY5Y. The assay is described as follows: Inhibition of H2O2-induced apoptosis in human SH-SY5Y cells assessed as necrotic cells at 6.25 uM preincubated for 24 hrs followed by H2O2 addition measured after 4 hrs by Annexin V-FITC/propidium iodide staining based flow cytometry (reference value: 0.9 %). It counts as functional. Also on record: scale not given: the % may be the effect or the level left. An outline of the steps: as §2

For assay [15], the system named is SH-SY5Y. The assay is described as follows: Protection against H2O2-induced mitochondrial dysfunction in human SH-SY5Y cells assessed as recovery of mitochondrial membrane potential at 1.56 to 6.25 uM preincubated for 24 hrs followed by H202 addition measured after 4 hrs by Rh123 staining based inverted light microscopic analysis. It counts as functional, cell-based. An outline of the steps: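 Cells in 96-well plates (3.5×10^4 cells/mL) were grown 24 h. They were pretreated 24 h with compound at three concentrations, then exposed to H2O2 (4.8 mM stock) for 4 h. Medium was removed and Rh123 added for 30 min at 37 °C. Cells were washed twice in cold PBS and examined immediately under an inverted microscope for green fluorescence.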

The species named for a further assay is Gallus gallus. The assay is described as follows: Induction of angiogenesis in chicken embryo assessed as up regulation of VEGFR2 mRNA expression at 1 mg/ml by RT-PCR analysis. Format: functional, organism-based. An outline of the steps: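 Total RNA came from chick embryos of the 1 mg/mL CAM group (Trizol extraction) and was reverse-transcribed with M-MLV. SYBR real-time PCR ran 40 cycles of 94 °C 15 s / 60 °C 35 s, then 72 °C 10 min. Expression was quantified relative to controls by the 2^-ΔΔCT method.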

The subject of a further assay is Chorioallantoic membrane. The assay is described as follows: Induction of angiogenesis in chicken chorioallantoic membrane assessed as increase in microvessel formation at 1 mg/ml measured after 48 hrs by dissecting microscopic analysis. It counts as functional, cell membranes. The following applies: Gallus gallus. An outline of the steps:
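Fertile eggs were incubated 7 days at 37 °C and 60% humidity. A small window was opened at one end and the membrane was wetted with a drop of sterile saline. Test solution (0.5, 1 or 2 mg/mL) was applied to the allantoic membrane, with PBS for controls. After 48 h the membrane was separated from the shell, then viewed and photographed under a dissecting microscope.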

Assay [16] deals with HBMEC-2. The assay is described as follows: Protection against H2O2-induced apoptosis in human HBMEC2 cells assessed as increase in cell number preincubated for 24 hrs followed by H2O2 addition measured after 4 hrs by DAPI staining based inverted phase contrast microscopic analysis. Format: functional. Put shortly: as §1
The subject of assay [17] is SH-SY5Y. Briefly: Protection against H2O2-induced apoptosis in human SH-SY5Y cells assessed as increase in cell number at 1.56 to 6.25 uM preincubated for 24 hrs followed by H2O2 addition measured after 4 hrs by Giemsa staining based inverted phase contrast microscopic analysis. It counts as functional. Put shortly: as §1

Take `COc1cc(CNC(=O)/C=C/c2cc(OC)c(OC)cc2OC)ccc1O`: in [1], the EC50 amounted to 3.26 µM. Further, the outcome in the assay with HBMEC-2 [2], with HBMEC-2 [3], with SH-SY5Y [15], in the assay filed under Gallus gallus, with Chorioallantoic membrane and in the assay on SH-SY5Y [17] was Active. Further, the Activity entry is “Dose-dependent effect” in the assay with HBMEC-2 [4]; “Dose-dependent effect” in the assay on SH-SY5Y [5]; “Dose-dependent effect” in the assay on SH-SY5Y [6]; 70.6% in assay [7]; 9.1% in assay [8]; 10.5% in [9]. For the same compound, the Activity was 8.9% in assay [10]; 81.4% in [11]; 23.9% in the assay on SH-SY5Y [12]; 4.2% in the assay with SH-SY5Y [13]; 1.1% in the assay with SH-SY5Y [14]; “Dose-dependent effect” in the assay with HBMEC-2 [16].
